Source: ChEMBL document CHEMBL1255409, “In vitro activity of ceftaroline against 623 diverse strains of anaerobic bacteria” (2010)

Experiments:
Format in all cases: functional
[1] = test system: Enterocloster clostridioformis; experiment: Antimicrobial activity against Clostridium clostridioforme under anaerobic conditions after 44 hrs by CLSI-M11-47 protocol based agar dilution method
Method in brief: (§1)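 Reference agar dilution per CLSI M11-A7 with plates made on test day. Clinical isolates were stored at −70°C in 20% skim milk, subcultured twice, and 48-h cell paste was suspended in brucella broth to 0.5 McFarland. About 10^5 CFU/spot was applied with a Steers replicator. Plates were incubated 44 h at 37°C anaerobically. MIC was the lowest concentration giving complete inhibition or marked growth reduction versus the drug-free control.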

Prevotella bergensis = experiment: Antimicrobial activity against Prevotella bergensis under anaerobic conditions after 44 hrs by CLSI-M11-47 protocol based agar dilution method; conditions: Hallella bergensis
Method in brief: (§2)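 Clinical isolates were stored at −70°C in 20% skim milk and identified phenotypically or by partial 16S rRNA sequencing. Each strain was subcultured twice from frozen stock. Cell paste from 48-h cultures was suspended in brucella broth to a 0.5 McFarland standard. About 10^5 CFU per spot were applied by Steers replicator to agar dilution plates prepared on the day of testing. Plates were incubated 44 h at 37°C in an anaerobic chamber. MIC was taken as the lowest concentration giving complete inhibition or marked reduction of growth versus the drug-free control.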

Clostridium baratii = experiment: Antimicrobial activity against Clostridium baratii under anaerobic conditions after 44 hrs by CLSI-M11-47 protocol based agar dilution method
Clostridium citroniae = experiment: Antimicrobial activity against Clostridium citroniae under anaerobic conditions after 44 hrs by CLSI-M11-47 protocol based agar dilution method; conditions: Enterocloster citroniae; method in brief: as §1
Propionibacterium avidum = experiment: Antimicrobial activity against Propionibacterium avidum under anaerobic conditions after 44 hrs by CLSI-M11-47 protocol based agar dilution method; conditions: Cutibacterium avidum; method in brief: as §2
Clostridium tertium = experiment: Antimicrobial activity against Clostridium tertium under anaerobic conditions after 44 hrs by CLSI-M11-47 protocol based agar dilution method; method in brief: as §1
Fusobacterium varium = experiment: Antimicrobial activity against Fusobacterium varium under anaerobic conditions after 44 hrs by CLSI-M11-47 protocol based agar dilution method; method in brief: as §2
Clostridium aldenense = experiment: Antimicrobial activity against Clostridium aldenense under anaerobic conditions after 44 hrs by CLSI-M11-47 protocol based agar dilution method; conditions: Enterocloster aldenensis; method in brief: as §1
Prevotella intermedia = experiment: Antimicrobial activity against Prevotella intermedia under anaerobic conditions after 44 hrs by CLSI-M11-47 protocol based agar dilution method; method in brief: as §2
Anaerococcus prevotii = experiment: Antimicrobial activity against Anaerococcus prevotii under anaerobic conditions after 44 hrs by CLSI-M11-47 protocol based agar dilution method; method in brief: as §1
Prevotella corporis = experiment: Antimicrobial activity against Prevotella corporis under anaerobic conditions after 44 hrs by CLSI-M11-47 protocol based agar dilution method; method in brief: as §2
Lacticaseibacillus casei = experiment: Antimicrobial activity against Lactobacillus casei under anaerobic conditions after 44 hrs by CLSI-M11-47 protocol based agar dilution method; method in brief: as §2
[2] = test system: Peptostreptococcus stomatis; experiment: Antimicrobial activity against Peptostreptococcus stomatis under anaerobic conditions after 44 hrs by CLSI-M11-47 protocol based agar dilution method; method in brief: as §2
Bacteroides ovatus = experiment: Antimicrobial activity against Bacteroides ovatus under anaerobic conditions after 44 hrs by CLSI-M11-47 protocol based agar dilution method; method in brief: as §1
Eubacterium cylindroides = experiment: Antimicrobial activity against Eubacterium cylindroides under anaerobic conditions after 44 hrs by CLSI-M11-47 protocol based agar dilution method; conditions: Faecalitalea cylindroides; method in brief: as §1
Anaerococcus murdochii = experiment: Antimicrobial activity against Anaerococcus murdochii under anaerobic conditions after 44 hrs by CLSI-M11-47 protocol based agar dilution method; method in brief: as §1
Atopobium parvulum = experiment: Antimicrobial activity against Atopobium parvulum under anaerobic conditions after 44 hrs by CLSI-M11-47 protocol based agar dilution method; conditions: Lancefieldella parvula; method in brief: as §1
[3] = test system: Anaerococcus lactolyticus; experiment: Antimicrobial activity against Anaerococcus lactolyticus under anaerobic conditions after 44 hrs by CLSI-M11-47 protocol based agar dilution method; method in brief: as §1
[4] = test system: Fusobacterium necrophorum; experiment: Antimicrobial activity against Fusobacterium necrophorum under anaerobic conditions after 44 hrs by CLSI-M11-47 protocol based agar dilution method; method in brief: as §1
[5] = test system: Peptoniphilus asaccharolyticus; experiment: Antimicrobial activity against Peptoniphilus asaccharolyticus under anaerobic conditions after 44 hrs by CLSI-M11-47 protocol based agar dilution method; method in brief: as §2
Prevotella tannerae = experiment: Antimicrobial activity against Prevotella tannerae under anaerobic conditions after 44 hrs by CLSI-M11-47 protocol based agar dilution method; conditions: Alloprevotella tannerae; method in brief: as §2
Eggerthella lenta = experiment: Antimicrobial activity against Eggerthella lenta under anaerobic conditions after 44 hrs by CLSI-M11-47 protocol based agar dilution method; method in brief: as §1
Collinsella aerofaciens = experiment: Antimicrobial activity against Colinsella aerofaciens under anaerobic conditions after 44 hrs by CLSI-M11-47 protocol based agar dilution method; method in brief: as §1
Clostridium hathewayi = experiment: Antimicrobial activity against Clostridium hathewayi under anaerobic conditions after 44 hrs by CLSI-M11-47 protocol based agar dilution method; conditions: Hungatella hathewayi; method in brief: as §1
Clostridium perfringens = experiment: Antimicrobial activity against Clostridium perfringens under anaerobic conditions after 44 hrs by CLSI-M11-47 protocol based agar dilution method
Clostridium bolteae = experiment: Antimicrobial activity against Clostridium bolteae under anaerobic conditions after 44 hrs by CLSI-M11-47 protocol based agar dilution method; conditions: Enterocloster bolteae; method in brief: as §1
Mogibacterium timidum = experiment: Antimicrobial activity against Mogibacterium timidum under anaerobic conditions after 44 hrs by CLSI-M11-47 protocol based agar dilution method; method in brief: as §2
Parabacteroides merdae = experiment: Antimicrobial activity against Bacteroides merdae under anaerobic conditions after 44 hrs by CLSI-M11-47 protocol based agar dilution method; method in brief: as §1
Actinomyces turicensis = experiment: Antimicrobial activity against Actinomyces turicensis under anaerobic conditions after 44 hrs by CLSI-M11-47 protocol based agar dilution method; conditions: Schaalia turicensis; method in brief: as §1
Finegoldia magna = experiment: Antimicrobial activity against Finegoldia magna under anaerobic conditions after 44 hrs by CLSI-M11-47 protocol based agar dilution method; method in brief: as §1
Clostridium glycolicum = experiment: Antimicrobial activity against Clostridium glycolicum under anaerobic conditions after 44 hrs by CLSI-M11-47 protocol based agar dilution method; conditions: Terrisporobacter glycolicus; method in brief: as §1
[6] = test system: Porphyromonas asaccharolytica; experiment: Antimicrobial activity against Porphyromonas asaccharolyticus under anaerobic conditions after 44 hrs by CLSI-M11-47 protocol based agar dilution method; method in brief: as §2

CCO/N=C(\C(=O)N[C@@H]1C(=O)N2C(C(=O)[O-])=C(Sc3nc(-c4cc[n+](C)cc4)cs3)CS[C@H]12)c1nsc(NP(=O)(O)O)n1 [CEFTAROLINE FOSAMIL]
2 µg/mL: MIC90 [1] | MIC50 (Prevotella bergensis) | MIC90 (Clostridium citroniae) | MIC90 (Clostridium aldenense) | MIC50 (Prevotella corporis) | MIC50 (Prevotella tannerae) | MIC90 (Clostridium hathewayi) | MIC90 (Clostridium bolteae)
16 µg/mL: MIC90 (Clostridium baratii) | MIC90 (Clostridium tertium) | MIC90 (Prevotella intermedia) | MIC90 (Eggerthella lenta) | MIC90 (Clostridium glycolicum)
64 µg/mL: MIC50 (Bacteroides ovatus) | MIC50 (Parabacteroides merdae)
0.125 µg/mL: MIC90 (Anaerococcus prevotii) | MIC50 (Eubacterium cylindroides) | MIC50 (Atopobium parvulum) | MIC50 (Collinsella aerofaciens) | MIC50 (Clostridium perfringens) | MIC50 (Mogibacterium timidum)
0.03 µg/mL: MIC50 (Anaerococcus prevotii) | MIC50 [4] | MIC90 [6]
1 µg/mL: MIC50 [1] | MIC50 (Clostridium citroniae) | MIC50 (Clostridium aldenense) | MIC50 (Prevotella intermedia) | MIC90 (Lacticaseibacillus casei) | MIC90 (Anaerococcus murdochii) | MIC90 [3] | MIC50 (Clostridium hathewayi) | MIC50 (Clostridium bolteae)
32 µg/mL: MIC90 (Prevotella bergensis) | MIC90 (Prevotella corporis) | MIC90 (Prevotella tannerae)
0.015 µg/mL: MIC50 (Actinomyces turicensis) | MIC50 [6]
> 64 µg/mL: MIC90 (Bacteroides ovatus) | MIC90 (Parabacteroides merdae)
0.06 µg/mL: MIC50 (Anaerococcus murdochii) | MIC50 [3] | MIC90 [4] | MIC50 [5]
0.5 µg/mL: MIC50 (Clostridium baratii) | MIC50 (Clostridium tertium) | MIC90 (Fusobacterium varium) | MIC50 (Lacticaseibacillus casei) | MIC50 [2] | MIC90 (Finegoldia magna) | MIC50 (Clostridium glycolicum)
4 µg/mL: MIC90 [2]
8 µg/mL: MIC50 (Eggerthella lenta)
0.25 µg/mL: MIC50 (Propionibacterium avidum) | MIC90 (Propionibacterium avidum) | MIC50 (Fusobacterium varium) | MIC90 (Eubacterium cylindroides) | MIC90 (Atopobium parvulum) | MIC90 [5] | MIC90 (Collinsella aerofaciens) | MIC90 (Clostridium perfringens) | MIC90 (Mogibacterium timidum) | MIC90 (Actinomyces turicensis) | MIC50 (Finegoldia magna)

Cc1ncc([N+](=O)[O-])n1CCO [METRONIDAZOLE]
4 µg/mL: MIC90 (Clostridium baratii) | MIC90 (Clostridium tertium) | MIC90 (Anaerococcus murdochii) | MIC90 [3] | MIC90 (Clostridium perfringens) | MIC90 (Clostridium glycolicum)
> 64 µg/mL: MIC50 (Lacticaseibacillus casei) | MIC90 (Lacticaseibacillus casei)
0.06 µg/mL: MIC50 [1] | MIC50 (Clostridium citroniae) | MIC50 (Clostridium aldenense) | MIC50 (Clostridium hathewayi) | MIC50 (Clostridium bolteae) | MIC50 [6]
1 µg/mL: MIC90 (Prevotella intermedia) | MIC50 (Anaerococcus prevotii) | MIC90 [2] | MIC50 (Bacteroides ovatus) | MIC90 (Eubacterium cylindroides) | MIC50 (Anaerococcus murdochii) | MIC90 (Atopobium parvulum) | MIC50 [3] | MIC50 [5] | MIC90 [5] | MIC50 (Eggerthella lenta) | MIC90 (Eggerthella lenta) | MIC90 (Collinsella aerofaciens) | MIC90 (Mogibacterium timidum) | MIC50 (Parabacteroides merdae) | MIC90 (Finegoldia magna)
2 µg/mL: MIC90 (Prevotella bergensis) | MIC90 (Anaerococcus prevotii) | MIC90 (Prevotella corporis) | MIC90 (Bacteroides ovatus) | MIC90 (Prevotella tannerae) | MIC50 (Clostridium perfringens) | MIC90 (Parabacteroides merdae)
0.5 µg/mL: MIC50 (Prevotella bergensis) | MIC50 (Clostridium baratii) | MIC50 (Clostridium tertium) | MIC90 (Fusobacterium varium) | MIC50 (Prevotella corporis) | MIC50 [2] | MIC50 (Eubacterium cylindroides) | MIC50 (Atopobium parvulum) | MIC50 (Prevotella tannerae) | MIC50 (Collinsella aerofaciens) | MIC50 (Mogibacterium timidum) | MIC50 (Finegoldia magna) | MIC50 (Clostridium glycolicum)
0.125 µg/mL: MIC50 [4] | MIC90 [6]
> 32 µg/mL: MIC50 (Propionibacterium avidum) | MIC50 (Actinomyces turicensis) | MIC90 (Actinomyces turicensis)
0.25 µg/mL: MIC90 [1] | MIC90 (Clostridium citroniae) | MIC50 (Fusobacterium varium) | MIC90 (Clostridium aldenense) | MIC50 (Prevotella intermedia) | MIC90 [4] | MIC90 (Clostridium hathewayi) | MIC90 (Clostridium bolteae)
> 31 µg/mL: MIC90 (Propionibacterium avidum)
